Experimental data published in ChEMBL document CHEMBL1153760, “Identification and structure-activity relationships of chromene-derived selective estrogen receptor modulators for treatment of postmenopausal symptoms” (J Med Chem, 2009).
Blank lines part the entries; values can stand above or below the compound they belong to. Activity calls are given as the source filed them. The rule behind the calls is not given here.

Experiments:
Estrogen receptor [1] = target: T1, Estrogen receptor (Homo sapiens, UniProt P03372); experiment: Displacement of radiolabeled estrogen from estrogen receptor alpha by scintillation counting
T1 sequence (P03372 whole entry): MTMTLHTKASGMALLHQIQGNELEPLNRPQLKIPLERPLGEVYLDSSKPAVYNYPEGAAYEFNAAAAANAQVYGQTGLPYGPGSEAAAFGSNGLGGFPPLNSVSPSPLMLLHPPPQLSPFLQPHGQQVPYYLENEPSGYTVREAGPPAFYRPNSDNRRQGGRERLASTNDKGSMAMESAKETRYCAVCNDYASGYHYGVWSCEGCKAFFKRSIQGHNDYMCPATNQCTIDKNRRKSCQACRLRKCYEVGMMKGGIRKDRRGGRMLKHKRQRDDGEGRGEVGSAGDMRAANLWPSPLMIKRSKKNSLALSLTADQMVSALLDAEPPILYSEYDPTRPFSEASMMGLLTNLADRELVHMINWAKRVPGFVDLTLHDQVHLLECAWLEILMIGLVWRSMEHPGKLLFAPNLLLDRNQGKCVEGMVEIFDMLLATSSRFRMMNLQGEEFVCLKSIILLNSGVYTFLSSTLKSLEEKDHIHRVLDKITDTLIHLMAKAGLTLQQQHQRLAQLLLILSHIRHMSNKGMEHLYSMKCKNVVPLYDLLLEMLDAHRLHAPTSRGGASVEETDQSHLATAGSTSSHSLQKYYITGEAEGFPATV

Estrogen receptor [2] = target: T1, Estrogen receptor; experiment: Antagonist activity at estrogen receptor in human Ishikawa cells assessed as 17-beta-estradiol-induced alkaline phosphatase activity after 3 days by chemiluminescence assay; format: functional, cell-based
Rattus norvegicus [3] = species: Rattus norvegicus; experiment: animal or person; format: functional; conditions: Uterus, 72 h, route oral
Estrogen receptor beta = Estrogen receptor beta (Homo sapiens, UniProt Q92731); experiment: Inhibition of fluormone ES2 binding to estrogen receptor beta after 1 hr by fluorescence polarization assay
Sequence of Estrogen receptor beta (Q92731 whole entry): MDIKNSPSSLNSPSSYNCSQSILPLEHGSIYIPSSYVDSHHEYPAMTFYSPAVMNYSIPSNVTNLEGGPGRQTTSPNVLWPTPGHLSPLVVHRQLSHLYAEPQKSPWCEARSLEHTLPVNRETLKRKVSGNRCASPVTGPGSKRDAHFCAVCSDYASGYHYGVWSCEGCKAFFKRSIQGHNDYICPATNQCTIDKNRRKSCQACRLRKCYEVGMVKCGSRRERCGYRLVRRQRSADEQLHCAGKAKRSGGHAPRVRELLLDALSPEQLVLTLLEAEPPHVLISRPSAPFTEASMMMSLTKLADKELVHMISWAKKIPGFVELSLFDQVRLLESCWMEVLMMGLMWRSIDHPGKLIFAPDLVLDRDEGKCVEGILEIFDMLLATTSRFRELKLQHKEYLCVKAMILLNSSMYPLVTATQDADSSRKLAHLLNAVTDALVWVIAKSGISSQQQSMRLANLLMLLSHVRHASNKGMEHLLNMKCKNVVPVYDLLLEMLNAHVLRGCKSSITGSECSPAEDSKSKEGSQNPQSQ

Rattus norvegicus [4] = experiment: Uterotropic activity in rat assessed as stimulation of estrone-induced uterine weight at 1 mg/kg, po QD after 3 days; format: functional; conditions: Uterus, 72 h
[5] = Cmax in rats after 2 mg/kg intravenous dose; format: ADME, organism-based; set-up: dose 2 mg/kg, route intravenous; conditions: rat, in vivo
Summary of the method: (§1)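 Single-dose rat pharmacokinetics. IV dosing at 1-3 mg/kg as a solution in 10% β-cyclodextrin; oral gavage at 10 mg/kg as a uniform suspension in 0.5% methylcellulose. Blood (0.5 mL) collected into heparinized tubes by orbital sinus puncture after dosing. Plasma extracted into acetonitrile with an internal standard and analysed by LC-MS-MS against standards to obtain PK parameters.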

Rattus norvegicus [6] = experiment: Decrease in tail skin temperature rise in morphine-addicted Sprague-Dawley rat hot flush model at 0.01 to 10 mg/kg, po administered daily measured for 60 mins after naloxone-induced morphine withdrawal; format: functional, organism-based
Summary of the method: (§2)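 Ovariectomized adult female Sprague-Dawley rats (3 months), 8-25 per group; oral gavage starting 6 days post-ovariectomy, sesame oil vehicle, suspension. Morphine given sc at 75 and 150 mg on treatment days 3 and 5. On the last day, under ketamine (80 mg/kg, im), tail thermistor; baseline about 20 min, then naloxone 2.0 mg/kg sc and tail skin temperature recorded 60 min. Multiple comparisons at each time point.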

Rattus norvegicus [7] = experiment: Increase in vaginal fluidity in po dosed ovariectomized rat administered daily measured after 2 weeks […]; format: functional, organism-based
Summary of the method: (§3)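 Ovariectomized adult female rats dosed daily by oral gavage (0.5% Methocel suspension) for 2 or 6 weeks from 24 h after surgery. Vaginal fluid collected with a cotton swab and its absolute weight determined per animal.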

[8] = AUC in rat at 2 mg/kg, iv administered as single dose by LC-MS/MS analysis; format: ADME, organism-based; set-up: dose 2 mg/kg, route intravenous; conditions: plasma; summary of the method: as §1
[9] = Oral bioavailability in rat at 10 mg/kg administered as single dose by LC-MS/MS analysis; format: ADME, organism-based; conditions: in vivo; summary of the method: as §1
[10] = AUC in rat at 10 mg/kg, po administered as single dose by LC-MS/MS analysis; format: ADME, organism-based; set-up: dose 10 mg/kg, route oral; conditions: plasma; summary of the method: as §1
Rattus norvegicus [11] = experiment: Increase in vaginal fluidity in ovariectomized rat at 0.1 mg/kg, po administered daily measured after 6 weeks by cytology analysis; format: functional, organism-based; set-up: dose 0.1 mg/kg; summary of the method: as §3
Rattus norvegicus [12] = experiment: Decrease in plasma cholesterol level in ovariectomized rat osteopenia model at 0.003 to 0.3 mg/kg, po administered daily measured after 2 weeks; format: functional, organism-based
[13] = Cmax in rats after 10 mg/kg oral dose; format: ADME, organism-based; set-up: dose 10 mg/kg, route oral; conditions: rat, in vivo; summary of the method: as §1
[14] = Half life in rat at 2 mg/kg, iv administered as single dose by LC-MS/MS analysis; format: ADME, organism-based; set-up: dose 2 mg/kg, route intravenous; conditions: in vivo; summary of the method: as §1
Rattus norvegicus [15] = experiment: Decrease in bone resorption in ovariectomized rat assessed as decrease in urine deoxypyridinoline level at 0.003 to 0.3 mg/kg, po administered daily measured after 6 weeks; format: functional, organism-based
Summary of the method: (§4)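 Adult (>6 months) female rats, housed singly on a casein-based diet, ovariectomized under sterile conditions and anesthesia; 6-14 per group. From 24 h after surgery, daily oral gavage of an aqueous suspension in 0.5% Methocel for 2 or 6 weeks. […] Urine deoxypyridinoline measured as bone-resorption marker.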

Rattus norvegicus [16] = experiment: Estrogenic activity in ovariectomized rat assessed as minor increase in uterine epithelial thickness at 0.001 to 0.3 mg/kg, po administered daily measured after 6 week by immunohistochemical analysis; format: functional, organism-based
[17] = Tmax in rat at 2 mg/kg, iv administered as single dose by LC-MS/MS analysis; format: ADME, organism-based; set-up: dose 2 mg/kg, route intravenous; conditions: in vivo; summary of the method: as §1
[18] = Tmax in rat at 10 mg/kg, po administered as single dose by LC-MS/MS analysis; format: ADME, organism-based; set-up: dose 10 mg/kg, route oral; conditions: in vivo; summary of the method: as §1
Rattus norvegicus [19] = experiment: Estrogenic activity in ovariectomized rat assessed as increase in uterine epithelial thickness at 0.1 mg/kg, po administered daily measured after 6 week by immunohistochemical analysis; format: functional, organism-based; set-up: dose 0.1 mg/kg
Rattus norvegicus [20] = experiment: Decrease in plasma cholesterol level in ovariectomized rat osteopenia model at 0.3 mg/kg, po administered daily measured after 6 weeks; format: functional; set-up: scale not given: the % may be the effect or the level left
Rattus norvegicus [21] = experiment: Decrease in plasma cholesterol level in ovariectomized rat osteopenia model at 0.03 mg/kg, po administered daily measured after 6 weeks; format: functional; set-up: scale not given: the % may be the effect or the level left
Rattus norvegicus [22] = experiment: Effect on bone turnover in ovariectomized rat assessed as prevention of tibial bone density at 0.3 mg/kg, po administered daily measured after 6 weeks by ex vivo peripheral quantitative computerized tomography; format: functional, organism-based; set-up: dose 0.3 mg/kg
Rattus norvegicus [23] = experiment: Increase in uterine weight in po dosed ovariectomized rat osteopenia model administered daily measured after 6 weeks; format: functional, organism-based
Rattus norvegicus [24] = experiment: Increase in uterine weight in ovariectomized rat osteopenia model at 1 mg/kg, po administered daily measured after 6 weeks; format: functional, organism-based; set-up: dose 1 mg/kg
Rattus norvegicus [25] = experiment: Decrease in plasma cholesterol level in ovariectomized rat osteopenia model at 0.01 to 0.1 mg/kg, po administered daily measured after 6 weeks; format: functional; set-up: scale not given: the % may be the effect or the level left; conditions: dose mg/kg 0.01-0.1
Rattus norvegicus [26] = experiment: Effect on bone turnover in po dosed ovariectomized rat assessed as prevention of tibial bone loss administered daily measured after 6 weeks by ex vivo peripheral quantitative computerized tomography; format: functional, organism-based
[27] = Half life in rat at 10 mg/kg, po administered as single dose by LC-MS/MS analysis; format: ADME, organism-based; set-up: dose 10 mg/kg, route oral; conditions: in vivo; summary of the method: as §1
Rattus norvegicus [28] = experiment: Estrogenic activity in ovariectomized rat assessed as minor increase in uterine epithelial thickness at 1 mg/kg, po administered daily measured after 6 week by immunohistochemical analysis; format: functional, organism-based; set-up: dose 1 mg/kg
Rattus norvegicus [29] = experiment: Decrease in bone resorption in ovariectomized rat assessed as decrease in urine deoxypyridinoline level at 1 mg/kg, po administered daily measured after 6 weeks; format: functional, organism-based; set-up: dose 1 mg/kg; summary of the method: as §4
Rattus norvegicus [30] = experiment: Effect on bone turnover in ovariectomized rat assessed as prevention of tibial bone density at 1 mg/kg, po administered daily measured after 6 weeks by ex vivo peripheral quantitative computerized tomography; format: functional, organism-based; set-up: dose 1 mg/kg
Rattus norvegicus [31] = experiment: Increase in vaginal secretion in ovariectomized rat at 1 mg/kg, po administered daily measured after 2 weeks […]; format: functional, organism-based; set-up: dose 1 mg/kg; summary of the method: as §3
Rattus norvegicus [32] = experiment: Decrease in tail skin temperature rise in morphine-addicted Sprague-Dawley rat hot flush model at 0.3 mg/kg, po administered daily measured for 60 mins after naloxone-induced morphine withdrawal; format: functional, organism-based; set-up: dose 0.3 mg/kg; summary of the method: as §2
Rattus norvegicus [33] = experiment: Decrease in bone resorption in ovariectomized rat assessed as decrease in urine deoxypyridinoline level at 0.1 mg/kg, po administered daily measured after 6 weeks; format: functional, organism-based; set-up: dose 0.1 mg/kg; summary of the method: as §4

Structure (SMILES): O=C(c1ccc(OCCN2CCCCC2)cc1)c1c(-c2ccc(O)cc2)sc2cc(O)ccc12 [RALOXIFENE]
Activity (Rattus norvegicus [28]): Active | Activity (Rattus norvegicus [29]): Active | inhibition in vivo at 1 mg/kg (Rattus norvegicus [3]): 105% | Activity (Rattus norvegicus [30]): Active | Activity (Rattus norvegicus [31]): inactive

Structure (SMILES): CCN(CC)CCOc1ccc([C@@H]2Oc3ccccc3C3=C2c2ccc(O)cc2OCC3)cc1
IC50 (Estrogen receptor [1]): 9 nM | IC50 (Estrogen receptor [2]): 133 nM | inhibition in vivo at 1 mg/kg (Rattus norvegicus [3]): 30% | IC50 (Estrogen receptor beta): 28 nM | stimulation at 1 mg/kg (Rattus norvegicus [4]): 100%

Structure (SMILES): C#C[C@]1(O)CC[C@H]2[C@@H]3CCc4cc(O)ccc4[C@H]3CC[C@@]21C
Activity (Rattus norvegicus [32]): Active | Activity (Rattus norvegicus [11]): Active | Activity (Rattus norvegicus [33]): Active

Structure (SMILES): CC/C(=C(\c1ccccc1)c1ccc(OCCN(C)C)cc1)c1ccccc1 [TAMOXIFEN]
inhibition in vivo at 1 mg/kg (Rattus norvegicus [3]): 0% | stimulation at 1 mg/kg (Rattus norvegicus [4]): 109%

Continued, in another order:

IC50 (Estrogen receptor [1]): 5.6 nM | IC50 (Estrogen receptor [2]): 35 nM | IC50 (Estrogen receptor beta): 18.5 nM
Structure (SMILES): CC(C)N(CCOc1ccc([C@@H]2Oc3cc(O)ccc3C3=C2c2ccc(O)cc2OCC3)cc1)C(C)C
inhibition in vivo at 1 mg/kg (Rattus norvegicus [3]): 30% | stimulation at 1 mg/kg (Rattus norvegicus [4]): 80%

Cmax [5]: 1040 ng/mL | IC50 (Estrogen receptor [1]): 64 nM | AUC [8]: 1390 ng·h/mL | bioavailability [9]: 30.8% | IC50 (Estrogen receptor [2]): 1740 nM | AUC [10]: 2270 ng·h/mL | Cmax [13]: 168 ng/mL | half-life [14]: 5.82 h | Tmax [17]: 4.8 min | IC50 (Estrogen receptor beta): Not Active | Tmax [18]: 5 h | half-life [27]: 7.2 h
Structure (SMILES): COc1ccc2c(c1)O[C@H](c1ccc(OCCN3CCCCC3)cc1)C1=C2CCOc2cc(OC)ccc21
Activity (Rattus norvegicus [6]): Active | Activity (Rattus norvegicus [7]): Dose-dependent effect | Activity (Rattus norvegicus [11]): Active | Activity (Rattus norvegicus [12]): Active | Activity (Rattus norvegicus [15]): Active | inhibition in vivo at 1 mg/kg (Rattus norvegicus [3]): 121% | Activity (Rattus norvegicus [16]): Active | Activity (Rattus norvegicus [19]): Active | Activity (Rattus norvegicus [20]): 50% | Activity (Rattus norvegicus [21]): 50% | Activity (Rattus norvegicus [22]): Active | Activity (Rattus norvegicus [23]): Dose-dependent effect | Activity (Rattus norvegicus [24]): inactive | Activity (Rattus norvegicus [25]): 60% | Activity (Rattus norvegicus [26]): Dose-dependent effect

IC50 (Estrogen receptor beta): 23 nM
Structure (SMILES): CN(C)CCOc1ccc([C@@H]2Oc3ccccc3C3=C2c2ccc(O)cc2OCC3)cc1
inhibition in vivo at 1 mg/kg (Rattus norvegicus [3]): 18% | stimulation at 1 mg/kg (Rattus norvegicus [4]): 70%

IC50 (Estrogen receptor [1]): 11 nM | IC50 (Estrogen receptor [2]): 405 nM | IC50 (Estrogen receptor beta): 12 nM
Structure (SMILES): CN(C)CCOc1ccc([C@@H]2Oc3cc(O)ccc3C3=C2c2ccc(O)cc2OCC3)cc1
inhibition in vivo at 1 mg/kg (Rattus norvegicus [3]): 0% | stimulation at 1 mg/kg (Rattus norvegicus [4]): 100%

IC50 (Estrogen receptor [1]): 100 nM | bioavailability [9]: 9% | IC50 (Estrogen receptor [2]): 259 nM | AUC [10]: 1130 ng·h/mL | Cmax [13]: 30 ng/mL | IC50 (Estrogen receptor beta): 200 nM | Tmax [18]: 4.8 h | half-life [27]: 5.28 h
Structure (SMILES): Oc1ccc2c(c1)O[C@H](c1ccc(OCCN3CCCCC3)cc1)C1=C2CCOc2ccccc21
inhibition in vivo at 1 mg/kg (Rattus norvegicus [3]): 5%
